Entries after “also recorded” stand apart in the source; their conditions may differ.
Key:
HDAC isoforms = details: cited from earlier work
[1] = test system: HCT116 colorectal cancer cell line; experiment: Cytoproliferation; assay type: cell-based; details: for effect on cell growth: HCT116, 96 hours, up to the highest concentration tested, 5 μM; for effect on cytoproliferation at lower concentrations: HCT116, 0.01, 0.1 and 1.0 nM (data not shown)
Method in brief: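 HCT116 colorectal carcinoma cells seeded at 3×10⁴ cells/well in quadruplicate, attached overnight. Medium then replaced with fresh medium containing test compound; incubated 96 hours at 37 °C, 5% CO₂. CellTiter 96 One Solution MTS reagent added for 1.5 h at 37 °C, absorbance read at 490 nm. Points are mean of two experiments, 4 replicates each, with SEM.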

[2] = test system: global H3K9 acetylation in HCT116 cells; experiment: Western blot of global histone H3K9 acetylation; assay type: cell-based; details: HCT116, 24 hours, 100 nM and 1 μM; for concentration at which increase of global H3K9 acetylation was observed: tested at 10 nM; for induction of global H3K9 (H3) acetylation: 10 nM
Method in brief: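 HCT116 cells exposed 24 hours to test compound at 10 nM, 100 nM or 1 μM, or to DMSO. Lysed in RIPA buffer (50 mmol/L Tris-HCl, 1% NP-40, 0.25% deoxycholate, 150 mmol/L NaCl, 50 mmol/L NaF). Protein quantified by DC assay, 30 μg/lane run on SDS-PAGE. Blots probed for acetyl-H3 with β-actin loading control, detected by dye-conjugated secondaries on infrared scanner.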

recombinant HDAC6 = target: T1, recombinant HDAC6 (Homo sapiens, UniProt Q9UBN7); experiment: Fluorimetric HDAC activity assay, recombinant HDAC6; assay type: biochemical; details: 0–5 μM
T1 sequence (Q9UBN7 1-1215): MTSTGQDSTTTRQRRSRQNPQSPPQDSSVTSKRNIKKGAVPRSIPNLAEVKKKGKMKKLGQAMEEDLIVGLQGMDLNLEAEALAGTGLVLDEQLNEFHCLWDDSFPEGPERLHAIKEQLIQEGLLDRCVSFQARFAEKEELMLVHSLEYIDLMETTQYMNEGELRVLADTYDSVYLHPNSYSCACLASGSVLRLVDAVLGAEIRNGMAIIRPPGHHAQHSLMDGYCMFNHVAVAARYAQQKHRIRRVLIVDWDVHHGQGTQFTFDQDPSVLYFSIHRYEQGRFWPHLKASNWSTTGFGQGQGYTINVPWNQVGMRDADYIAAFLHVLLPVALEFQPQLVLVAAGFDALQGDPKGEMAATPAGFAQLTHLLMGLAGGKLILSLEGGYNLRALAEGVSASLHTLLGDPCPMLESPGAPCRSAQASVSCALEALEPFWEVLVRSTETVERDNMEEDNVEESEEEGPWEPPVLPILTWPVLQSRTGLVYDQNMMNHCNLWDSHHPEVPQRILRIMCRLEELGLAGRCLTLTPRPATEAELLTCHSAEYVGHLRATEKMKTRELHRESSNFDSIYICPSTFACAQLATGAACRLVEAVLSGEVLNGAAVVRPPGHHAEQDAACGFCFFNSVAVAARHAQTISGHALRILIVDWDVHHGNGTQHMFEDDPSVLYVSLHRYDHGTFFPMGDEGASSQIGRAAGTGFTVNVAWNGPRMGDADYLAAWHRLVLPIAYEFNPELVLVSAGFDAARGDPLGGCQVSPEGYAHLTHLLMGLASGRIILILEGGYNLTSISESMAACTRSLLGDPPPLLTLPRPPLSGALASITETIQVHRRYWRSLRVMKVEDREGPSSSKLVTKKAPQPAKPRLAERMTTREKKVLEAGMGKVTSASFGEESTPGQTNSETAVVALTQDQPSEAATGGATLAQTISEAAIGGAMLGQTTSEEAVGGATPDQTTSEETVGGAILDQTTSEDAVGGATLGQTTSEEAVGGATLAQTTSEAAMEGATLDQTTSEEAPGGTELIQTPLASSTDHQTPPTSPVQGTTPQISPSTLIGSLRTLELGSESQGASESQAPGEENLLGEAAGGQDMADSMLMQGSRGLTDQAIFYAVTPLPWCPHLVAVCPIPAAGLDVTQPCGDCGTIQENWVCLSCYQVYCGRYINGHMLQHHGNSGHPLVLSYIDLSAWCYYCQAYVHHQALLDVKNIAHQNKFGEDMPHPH

human cancer cells = details: cited from earlier work
recombinant HDAC1 = recombinant HDAC1 (Homo sapiens, UniProt Q13547); experiment: Fluorimetric HDAC activity assay, recombinant HDAC1; assay type: biochemical; details: at 0.1 μM, 1 hour
Chain of recombinant HDAC1 (Q13547 whole entry): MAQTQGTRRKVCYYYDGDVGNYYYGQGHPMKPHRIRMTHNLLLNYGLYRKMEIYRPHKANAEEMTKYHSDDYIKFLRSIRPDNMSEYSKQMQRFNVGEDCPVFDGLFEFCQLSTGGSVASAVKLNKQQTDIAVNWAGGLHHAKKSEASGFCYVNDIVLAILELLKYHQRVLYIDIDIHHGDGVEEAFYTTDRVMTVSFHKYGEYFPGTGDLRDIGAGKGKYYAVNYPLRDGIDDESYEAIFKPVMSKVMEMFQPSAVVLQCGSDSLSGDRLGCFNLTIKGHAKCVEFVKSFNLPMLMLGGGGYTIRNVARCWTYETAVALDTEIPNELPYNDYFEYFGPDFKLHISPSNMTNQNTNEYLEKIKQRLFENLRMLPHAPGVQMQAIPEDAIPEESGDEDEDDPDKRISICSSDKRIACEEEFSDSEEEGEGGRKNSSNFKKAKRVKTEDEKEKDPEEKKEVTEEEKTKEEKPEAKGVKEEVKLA

Row | Compound | concentration at which increase of global H3K9 acetylation was observed [2] [nM] | effect on cell growth [1] | induction of global H3K9 (H3) acetylation [2] | further results
1 | CCCCCCCC(=O)SCCC=CC1CC(=O)NCc2nc(cs2)C2=NC(C)(CS2)C(=O)NC(C(C)C)C(=O)O1 (single isomer, unassigned) [enantiomer of largazole] |  |  |  | potency in inhibiting HDAC isoforms relative to largazole (HDAC isoforms): three times less potent
2 | CCCCCCCC(=O)SCC/C=C/[C@@H]1CC(=O)NCc2nc(cs2)C2=N[C@@](C)(CS2)C(=O)N[C@@H](C(C)C)C(=O)O1 [largazole, reference compound] | 10 |  |  | GI50 ([1]; Homo sapiens, HCT-116, 96 h): < 10 nM
3 | CCCCCCCC(=O)SCC/C=C/[C@@H]1CC(=O)NCc2nc(cs2)C2=N[C@@](C)(CS2)C(=O)N[C@H](Cc2cccc3ccccc23)C(=O)O1 [Analogue 16a] |  | minimal effect; also recorded: no effect | very little induction; also recorded: no change; also recorded: failed to induce | HDAC6 specific inhibition (comparison among analogues) (recombinant HDAC6): least amount
4 | CCCCCCCC(=O)SCCC=CC1CC(=O)NCc2nc(cs2)C2=NC(C)(CS2)C(=O)NC(C(C)C)C(=O)O1 (stereo not shown) [C-2 epimer of largazole] |  |  |  | inhibitory potency against HDAC isoforms (HDAC isoforms): sub-micromolar
5 | CCCCCCCC(=O)SCCC=CC1CC(=O)NCc2nc(cs2)C2=NC(C)(CS2)C(=O)NC(Cc2ccc(O)cc2)C(=O)O1 [L-tyrosine analogue] |  |  |  | selectivity toward human cancer cells over normal cells (human cancer cells): 100 fold
6 | CCCCCCCC(=O)SCC/C=C/[C@@H]1CC(=O)NCc2nc(cs2)C2=N[C@@](C)(CS2)C(=O)N[C@@H](Cc2cccc3ccccc23)C(=O)O1 [Analogue 16c] | 10 | significant effect | greatest induction; also recorded: robust induction | effect on cytoproliferation at lower concentrations [1]: No significant effect; inhibition of HDAC1 activity (recombinant HDAC1): about 15%
7 | C=CCC1NC(=O)C2(C)CSC(=N2)c2csc(n2)CNC(=O)CC(C=CCCSC(=O)CCCCCCC)OC1=O (stereo not shown) [Analogue 16b] | 100 | significant effect | greatest induction; also recorded: robust induction | effect on cytoproliferation at lower concentrations [1]: No significant effect
8 | CCCCCCCC(=O)SCC/C=C/[C@@H]1CC(=O)NCc2nc(cs2)C2=N[C@](C)(CS2)C(=O)N[C@@H](C(C)C)C(=O)O1 [Analogue 12] |  | minimal effect | very little induction; also recorded: slight increase; also recorded: no change; also recorded: slight induction | 
